From PubChem BioAssay
In the library only some 1.5% were active in any assay of this set; here they are far more common.
APJ antag: antagonists of human apelin receptor APJ, primary screen, CHO-K1 cells, beta-arrestin complementation, luminescence; inhibition, % at 20 µM; actives 0.32% (n = 330,000); AID 2521, 2010;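 active means inhibition above about 40% at 20 µM, limit read from the data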;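 further: cells challenged with 10 nM apelin-13 agonist together with compound; plate controls were apelin-13 plus DMSO wells for no effect and DMSO wells lacking apelin-13 for full effect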
CCR6 antag: CCR6 receptor antagonists, primary screen, cell-based, CHO-K1, luminescence, beta-arrestin, uHTS. CHO-K1 CCR6 PathHunter beta-arrestin, CCL20-stimulated. AID 493098, 2011. actives 0.49% (n = 340,000). inhibition, % at 20 µM. C-C chemokine receptor type 6 (Homo sapiens), P51684;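 active means compounds whose inhibition of the agonist-driven luminescence signal at 20 µM reaches about 50%, limit read from the data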;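 further: cells stimulated with CCL20 at 14 nM final; plate controls were DMSO with CCL20 for no effect and DMSO without agonist for full effect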
APJ ag: agonists of human apelin receptor APJ, primary screen, CHO-K1 cells, PathHunter beta-arrestin, luminescence | activation, % at 20 µM | AID 2520, 2010 | actives 0.11% (n = 330,000) | 0% DMSO wells, 100% apelin;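 active means activation more than six SD over the plate average, tested at 20 µM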;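 further: 0% = DMSO alone and 100% = apelin-13 at 10 nM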
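Test system – PathHunter CHO-K1 APJ (AGTRL-1) beta-arrestin reporter cells · Input – 1000 cells/well · Compound – single test compound dose, 20 µM final, 1% DMSO · Times – compound stimulation 90 min at 25 °C, detection 60 min · Technique – beta-gal luminescence · Read-out basis – APJ–arrestin association signal · Control set – negative DMSO alone, positive Apelin-13 at 10 nM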
CXCR6 block: CXCR6 receptor inhibitors, primary screen, cell-based, beta-arrestin, luminescence, CHO-K1 PathHunter, 1536-well. inhibition, % at 20 µM. actives 0.36% (n = 360,000). C-X-C chemokine receptor type 6 (Homo sapiens), O00574. AID 602244, 2012; in the data active means inhibition above about 34%, passing the limit was not always enough;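 further: antagonist mode with CXCL16 agonist at 10 nM final; 0% = 10 nM CXCL16 with DMSO and 100% = unstimulated wells without agonist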
Target sequence (O00574 whole entry, looked up): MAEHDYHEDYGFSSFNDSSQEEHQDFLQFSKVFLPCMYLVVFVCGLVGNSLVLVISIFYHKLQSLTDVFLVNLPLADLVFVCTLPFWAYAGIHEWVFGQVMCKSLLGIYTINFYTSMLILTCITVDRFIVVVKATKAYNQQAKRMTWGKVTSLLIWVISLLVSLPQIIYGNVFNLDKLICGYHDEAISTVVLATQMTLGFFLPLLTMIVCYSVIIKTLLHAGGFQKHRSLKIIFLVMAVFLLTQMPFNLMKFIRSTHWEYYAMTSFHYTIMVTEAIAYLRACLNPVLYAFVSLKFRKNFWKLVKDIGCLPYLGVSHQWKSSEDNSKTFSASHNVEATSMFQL
EBI2 antag: EBI2 receptor antagonists, beta-arrestin recruitment, primary screen, cell-based, luminescence, 7a,25-OHC stimulation, uHTS; G-protein coupled receptor 183 (Homo sapiens), P32249; 7a,25-OHC stimulated; inhibition, % at 5 µM; actives 0.81% (n = 360,000); AID 651636, 2012; in the data active means inhibition above about 38%;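 further: enzyme fragment complementation signal reports receptor beta-arrestin coupling in cells; 0% = agonist plus DMSO wells and 100% = wells without agonist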
CXCR6 confirm: CXCR6 receptor antagonists, confirmation, cell-based, single concentration, beta-arrestin, luminescence; shares compounds with CXCR6 block; CHO-K1 CXCR6 PathHunter beta-arrestin; inhibition, % at 20 µM; actives 65% (n = 700); AID 602409, 2012;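 active means mean inhibition over four retests above 40%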;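 further: receptor stimulated with 10 nM CXCL16 agonist; beta-galactosidase fragment complementation upon beta-arrestin recruitment to receptor; plate controls were CXCL16 plus DMSO for no effect and DMSO without CXCL16 for full effect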
Active calls of the source: *; x = no result given.

SMILES | APJ antag | CCR6 antag | APJ ag | CXCR6 block | EBI2 antag | CXCR6 confirm
CCOc1ccccc1N1CCN(C(=O)c2cc(C)oc2C)CC1 | 9 | 4 | -4 | 1 | 7 | x
Cc1cc(N/N=C/c2ccc(O)cc2O)nc(-c2ccccc2O)n1 | x | -17 | x | -6 | 3 | x
C=CC[C@H](CC(=O)N(CCO)Cc1ccccc1)C(=O)NC[C@H](OC(=O)[C@@H](CC=C)CC(=O)OC(C)(C)C)c1ccccc1 | 16 | 29 | -7 | 51* | 29 | 40
CC1=NN(/C(=N\c2nnc(C)s2)Nc2ccc(C(C)(C)C)cc2)[C@H](c2ccc(C)cc2)S1 | 25 | 27 | -6 | 40* | 7 | 19
O=C(NC1CCCC1)C(c1ccncc1)N(C(=O)c1csnn1)C1CCCC1 (configuration not stated) | 13 | -7 | -1 | -8 | 5 | x
CCC1CCCCN1S(=O)(=O)c1ccc(NC(=O)c2ccncc2)cc1 (configuration not stated) | -20 | 8 | 7 | -26 | 1 | x
O=[N+]([O-])c1cc(-c2ncccn2)c([N+](=O)[O-])s1 | 6 | 85* | -2 | 56* | 10 | 73*
O=C(NC1CC1)C1CC(=O)N(c2cccc(Cl)c2Cl)C1 (configuration not stated) | 14 | -4 | -2 | 4 | -19 | x
O=C(/C=C/c1cccc(Cl)c1)Nc1ncccn1 | 17 | -2 | -2 | -4 | -5 | x
CC(C)CCOc1ccc(CO[C@@H]2[C@H]3OC(C)(C)O[C@H]3O[C@@H]2C(O)CO)cc1 (some centres not stated) | -7 | -1 | -1 | 5 | -9 | x
O=C(CCCN1C(=O)c2ccccc2C1=O)Nc1ccccc1C(=O)N1CCOCC1 | 11 | 34 | 1 | 66* | -5 | 10
O=C1C=CC(=O)N1CCCCCCCCCCN1C(=O)C=CC1=O | x | 111* | x | 87* | 26 | 51*
O/N=C1/CCCCC1c1ccccn1 (configuration not stated) | 6 | 16 | 6 | 57* | 0 | -3
CCCCN(C)CCNC(=O)CN1C(=O)CSc2ccc(S(=O)(=O)N3CCOCC3)cc21 | -5 | 4 | -3 | 0 | -1 | x
O=C(N=C1SC2CS(=O)(=O)CC2N1c1cccc(Cl)c1Cl)C1CCCO1 (configuration not stated) | -1 | 1 | 2 | 1 | 0 | x
CC(C)CC1C(=O)N(Cc2cn(CC3CCCCC3)nn2)CCS(=O)(=O)N1Cc1ccc(-c2ccc(Cl)c(Cl)c2)cc1 (configuration not stated) | x | x | x | 104* | 17 | 15
C#CCOc1ccc2c3c(c(=O)oc2c1)CCCC3 | 10 | 15 | 0 | 11 | 1 | x
CCc1ccc(-c2cc(C(=O)NCCCn3ccnc3)c3ccccc3n2)s1 | 5 | x | 0 | x | x | x
Cc1cc(C)cc(NC(=O)c2cccnc2)c1 | -4 | 13 | 2 | 40* | -3 | 5
CCCCOc1ccc(C(=O)NNC(=S)NC(=O)CC)cc1 | x | 68* | x | 57* | 6 | 67*
Cc1ccc(NC(=O)c2ccc(Nc3c([N+](=O)[O-])cc([N+](=O)[O-])cc3[N+](=O)[O-])cc2)cc1 | 35 | 71* | -1 | 43* | 81* | 56*
N#C/C(=C\C1=C(N2CCOCC2)C(=C\c2ccc(Cl)cc2)/CC1)C(=O)Nc1ccccc1F | x | 31 | x | 11 | 14 | x
CCCNC(=O)C(Cc1cccc(Cl)c1)NC(=O)c1ccccc1 (configuration not stated) | 2 | 18 | -5 | -1 | 8 | x
O=C(CCc1ccc(S(=O)(=O)N2CCOCC2)cc1)N1CCCC1 | -11 | -10 | -3 | -7 | -1 | x
CCN(CC)S(=O)(=O)c1ccc(N2CCCC2)c(NC(=O)Cc2ccc(OC)cc2)c1 | 9 | 5 | -2 | -2 | 0 | x
Cn1cc([N+](=O)[O-])c(C(=O)N2CCN(Cc3ccc4c(c3)OCO4)CC2)n1 | 2 | 2 | 3 | 3 | -4 | x
Fc1ccccc1NC(=S)NNc1ncc(C(F)(F)F)cc1Cl | 37 | 68* | 3 | 50* | 9 | 38
O=C(/C=C/c1ccc(F)cc1)NC(=S)N1CCN(Cc2ccccc2)CC1 | -3 | 15 | 0 | 11 | 35 | x
